According to ChEMBL document CHEMBL1141356, “Derrubone, an inhibitor of the Hsp90 protein folding machinery” (J Nat Prod, 2007):
Values belong to the molecule of their own block, whether it stands above or below them. The source made the active and inactive calls. The rule behind the calls is not given here.

Assays:
[1] = Inhibition of Hsp90
Outline: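 Thermally denatured firefly luciferase refolded in rabbit reticulocyte lysate at room temperature. Run in triplicate and repeated at least twice; luminescence read with 10 s integration. IC50 is the concentration that cuts recovery of luciferase activity by 50% versus DMSO. Linearity checked by anti-luciferase Western blot over the time course.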

[2] = organism: Oryctolagus cuniculus; assay: Inhibition of Hsp90-dependent luciferase refolding in rabbit reticulocyte at 100 uM after 20 mins
[3] = organism: Oryctolagus cuniculus; assay: Inhibition of Hsp90-dependent maturation and activation of heme-regulated eIF2-alpha kinase in heme-deficient rabbit reticulocyte lysate at 100 uM
[4] = organism: Bos taurus; assay: Inhibition of ATPase activity of bovine Hsp70 at upto 400 uM
Outline: (§1)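 Intrinsic ATPase measured with purified chaperone (bovine Hsp70 or bacterial DnaK, 1 µM) and 1 mM ATP, 3 h at 37 °C, compound or DMSO. Malachite green-molybdate added, then quenched with 3% sodium citrate; absorbance read at 620 nm. Compound tested up to 400 µM. Result is % of solvent control, mean of triplicates.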

[5] = Inhibition of ATPase activity of bacterial DnaK at upto 400 uM; outline: as §1
[6] = Effect on binding of Hsp90 to HR1 relative to control
[7] = test system: MCF7; assay: Antiproliferative activity against human MCF7 cells expressing ERalpha; type: functional, cell-based
Outline: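 MCF-7 cells (ERα-positive human breast cancer) grown in 1:1 DMEM:Ham's F-12 with nonessential amino acids, 2 mM L-glutamine, streptomycin, penicillin and 10% FBS at 37 °C, 5% CO2. Antiproliferative IC50 derived from three separate experiments, each run in triplicate.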

[8] = target: T1, Heat shock protein HSP90 (Homo sapiens, UniProt P07900+P08238); assay: Inhibition of Hsp90 in human SkBr3 cells assessed as induction of Her2 degradation by ELISA; type: cell-based
Outline: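 SkBr3 cells seeded at 3000/well, attached overnight, then treated 24 h. Washed with ice-cold PBS/1% Tween and fixed with -20 °C methanol, 10 min at 4 °C. Blocked in 5% BSA/PBST 1 h. Rabbit anti-Her2 (1:500) overnight at 4 °C, then HRP anti-rabbit (1:1000) 2 h at rt; chemiluminescence read. IC50 from three experiments in triplicate.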

[9] = target: T1, Heat shock protein HSP90; assay: Inhibition of Hsp90 in human MCF7 cells assessed as induction of Raf degradation after 36 hrs by Western blot analysis; type: cell-based
Outline: (§2)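 MCF-7 cells grown in DMEM:Ham's F-12 (1:1) with nonessential amino acids, 2 mM L-glutamine, antibiotics and 10% FBS. Seeded at 1 × 10^6 per dish, attached overnight, treated with varying concentrations for 36 h at 37 °C, 5% CO2. Harvested for Western blot of client proteins. Controls were GA 500 nM and DMSO.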

[10] = target: T1, Heat shock protein HSP90; assay: Inhibition of Hsp90 in human MCF7 cells assessed as induction of Akt degradation after 36 hrs by Western blot analysis; type: cell-based; outline: as §2
[11] = target: T1, Heat shock protein HSP90; assay: Inhibition of Hsp90 in human MCF7 cells assessed as induction of ERalpha degradation after 36 hrs by Western blot analysis; type: cell-based; outline: as §2
[12] = target: T1, Heat shock protein HSP90; assay: Inhibition of Hsp90 in human MCF7 cells assessed as induction of Her2 degradation after 36 hrs by Western blot analysis; type: cell-based
[13] = target: T1, Heat shock protein HSP90; assay: Inhibition of Hsp90 in human MCF7 cells assessed as induction of actin degradation after 36 hrs by Western blot analysis; type: cell-based; outline: as §2
[14] = test system: SK-BR-3; assay: Antiproliferative activity against human SkBr3 cells ERalpha-negative and overexpressing Her2
[15] = organism: Oryctolagus cuniculus; assay: Inhibition of Hsp90-dependent activation of heme-regulated Eif2-alpha kinase in heme-deficient rabbit reticulocyte lysate at 100 uM
[16] = Inhibition of Hsp90 in cell based assay

IC50 [16]: 500 µM
SMILES: CO[C@@H]1[C@@H](OC(N)=O)[C@@H](O)[C@H](Oc2ccc3c(O)c(NC(=O)c4ccc(O)c(CC=C(C)C)c4)c(=O)oc3c2C)OC1(C)C [NOVOBIOCIN]

Activity [1]: inactive
SMILES: COc1cc(OC)c2c(OC)c(-c3ccc4c(c3)OCO4)c(=O)oc2c1

IC50 [1]: < 100 nM
SMILES: C[C@@H]1C[C@H]2O[C@@H]2C=C/C=C/C(=O)Cc2c(Cl)c(O)cc(O)c2C(=O)O1 [RADICICOL]

IC50 [1]: < 100 nM | Activity [6]: 80%
SMILES: COC1=C2C[C@@H](C)C[C@H](OC)[C@H](O)[C@@H](C)/C=C(\C)[C@H](OC(N)=O)[C@@H](OC)/C=C\C=C(/C)C(=O)NC(=CC1=O)C2=O (stereo in doubt) [GELDANAMYCIN]

The next lines start with the molecule.

SMILES: CC1(C)C=Cc2c(cc3occ(-c4ccc5c(c4)OCO5)c(=O)c3c2O)O1
Activity [1]: inactive

SMILES: CC(C)=CCc1c(O)cc2occ(-c3ccc4c(c3)OCO4)c(=O)c2c1O [DERRUBONE]
IC50 [1]: 230 nM | Activity [2]: Active | Activity [3]: Active | Activity [4]: inactive | Activity [5]: inactive | Activity [6]: 46% | IC50 [7]: 9 µM | IC50 [8]: 14 µM | Activity [9]: Active | Activity [10]: Active | Activity [11]: Active | Activity [12]: Active | Activity [13]: Active | IC50 [14]: 12 µM | Activity [15]: Active

SMILES: COc1cc(OC)c2c(=O)c(-c3ccc4c(c3)OCO4)coc2c1
Activity [1]: inactive

SMILES: COc1ccc(-c2c(O)c3c(OC)c4c(cc3oc2=O)OC(C)(C)C=C4)cc1
Activity [1]: inactive
